Source: PubChem (Sanford-Burnham Center for Chemical Genomics)
mIAP activ: mouse IAP activation; muIAP, CDP-Star luminescence, 30 min; active compounds read high; 1 = vehicle-only enzyme signal, 0 = enzyme-free wells; 330,000 tested, 0.24% active; activation factor at 10 µM; AID 2805;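 active = activation factor of at least 2 at 20 µM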
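Assay system: mouse IAP enzyme; reagent: chemiluminescent substrate CDP-Star; dosing: test compounds delivered from DMSO solution; schedule: 30 min at room temperature; measured by: luminescence from enzymatic CDP-Star hydrolysis; controls: DMSO-only wells and no-enzyme negative control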
hIAP activ: human IAP activation; P09923; purified human IAP, CDP-Star luminescence, 30 min; active compounds read high; 1 = vehicle-only enzyme, 0 = enzyme-free background; activation factor at 10 µM; 330,000 tested, 0.16% active;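 active = activation factor of the enzyme at least 2-fold when tested at 20 µM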
Target sequence (P09923 whole entry, looked up): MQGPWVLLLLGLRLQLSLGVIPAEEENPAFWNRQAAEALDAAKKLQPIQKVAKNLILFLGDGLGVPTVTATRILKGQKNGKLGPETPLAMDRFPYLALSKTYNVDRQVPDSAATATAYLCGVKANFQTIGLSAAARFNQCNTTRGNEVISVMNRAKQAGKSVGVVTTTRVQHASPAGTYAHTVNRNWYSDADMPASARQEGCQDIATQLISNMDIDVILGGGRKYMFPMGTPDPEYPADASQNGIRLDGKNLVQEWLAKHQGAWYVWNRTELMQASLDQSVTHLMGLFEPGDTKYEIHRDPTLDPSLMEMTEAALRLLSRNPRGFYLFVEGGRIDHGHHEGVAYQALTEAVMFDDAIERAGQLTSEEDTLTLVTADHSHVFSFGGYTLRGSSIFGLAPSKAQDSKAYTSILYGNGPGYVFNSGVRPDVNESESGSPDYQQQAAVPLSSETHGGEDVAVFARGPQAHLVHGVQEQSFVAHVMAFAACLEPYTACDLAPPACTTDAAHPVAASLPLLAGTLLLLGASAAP
bIAP act: intestinal alkaline phosphatase (bovine) activation. 200,000 tested, 0.17% active. activation factor at 20 µM. purified bovine IAP, CDP-star luminescence, 30 min; active compounds read high; fold of DMSO-control signal, blank-subtracted;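 active = activation factor of 2 or more at 20 µM, a signal rise over negative controls twice the positive control's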
hIAP block: blocks human intestinal alkaline phosphatase | purified IAP, CDP-Star luminescence, 30 min | inhibition, % at 10 µM | 330,000 tested, 0.12% active | AID 2544;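 active = inhibition reaching a set limit with compound at 10 µM in the primary screen, cut at about 35% in these data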;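 also: plate controls were DMSO wells with enzyme for no effect and no-enzyme buffer wells for full effect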
mIAP inh: mouse IAP inhibition; purified mouse IAP, CDP-Star luminescence, 30 min; inhibition, % at 10 µM; 330,000 tested, 0.2% active; AID 2806;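 active = inhibition of at least 40% at 10 µM in the primary screen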;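 also: plate controls were DMSO with enzyme for no effect and no enzyme wells for full effect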
bIAP inhibitor: intestinal alkaline phosphatase (bovine) inhibition; purified bovine IAP, CDP-star luminescence, 30 min; inhibition, % at 20 µM; 190,000 tested, under 10 active;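 active = over 50% inhibition of intestinal alkaline phosphatase at 20 µM in the single-dose screen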
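Assay system: bovine IAP enzyme; medium: DEA buffer 100 mM, pH 9.8, with MgCl2 1.0 mM, ZnCl2 0.02 mM; doses: 20 µM single dose; incubation: enzyme reaction for 30 min at room temperature; detection: CDP-star luminescence signal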
Numbers without * were called inactive; i = inactive; / = no result given. Compounds with a hit are over-represented: about 0.72% of the library has one in this group of screens.

SMILES | mIAP activ | hIAP activ | bIAP act | hIAP block | mIAP inh | bIAP inhibitor
Clc1ccc(/C=N/Nc2ncnc3nc[nH]c23)cc1 | 1 | 2.2* | / | -123 | -1 | /
CC(C)NC(=O)Nc1ccc2c(c1)C(=O)N([C@H](C)CO)C[C@H](C)[C@@H](CN(C)C(=O)Nc1ccc(C(F)(F)F)cc1)O2 | 2.3* | 1.1 | / | -10 | -132 | /
COCCCNCCOCCOc1ccc(C)cc1[N+](=O)[O-] | 1 | 0.84 | 0.9 | 16 | -2 | 7
O=C(NCCc1ccccc1)c1n[nH]c2ccccc12 | 1 | 0.81 | 2* | 19 | -2 | -96
CSCCC(NC(=O)c1ccccc1Cl)C(=O)NNC(=O)c1csc(N2CCOCC2)n1 (centres undefined) | 1 | 1.8 | / | -81 | -2 | /
CCOC(=O)c1cccc(NC(=S)NCc2ccc(C)cc2)c1 | 2.4* | 1.2 | 0.9 | -17 | -143 | 7
COC(=O)c1ccc(NC(=S)NCCc2cccc(C)c2)cc1 | 1.9 | 1.1 | 0.7 | -9 | -94 | 34
Oc1ccccc1N=N/C(=N/Nc1ccccc1O)c1ccccc1 | 0.96 | 0.95 | / | 5 | 4 | /
CC(C)C(NC(=O)c1ccc([N+](=O)[O-])cc1Cl)C(=O)N1CCCC1 (centres undefined) | 1 | 1 | / | -4 | -1 | /
Cc1cc(Cl)cc(C)c1OCCCCn1ccnc1 | 1 | 0.95 | 1.1 | 5 | -3 | -9
C[C@@H]1CN([C@@H](C)CO)C(=O)Cc2cc(NC(=O)Nc3cccc4ccccc34)ccc2O[C@@H]1CN(C)S(C)(=O)=O | 2.3* | 0.87 | / | 13 | -127 | /
CCCn1c(NC(=O)CSCC(=O)Nc2cc(C)on2)nc2ccccc21 | 1 | 1.2 | / | -20 | -2 | /
Fc1cc(NC(=S)NCc2ccc(CNC(=S)Nc3ccc(Cl)c(F)c3)cc2)ccc1Cl | 2.1* | 1.1 | / | -15 | -112 | /
Cc1ccc(SCCNC(=S)Nc2cc(C)ccc2C)cc1 | 1.5 | 1 | 0.4 | -3 | -54 | /
CCn1c(NCc2cc(Br)ccc2NS(=O)(=O)c2ccc(C)cc2)nc2ccccc21 | 2.1* | 1.1 | 1.5 | -7 | -110 | -45
O=S(=O)(c1ccc(NC(=S)NCCC(c2ccccc2)c2ccccc2)cc1)N1CCOCC1 | 2.1* | 0.93 | 0.9 | 7 | -107 | 6
N#Cc1c(N)sc2c1CCCCCC2 | 0.99 | 1.1 | 0.6 | -6 | 0 | 35
COc1ccc(NC(=O)N(C)C[C@H]2Oc3ccc(NC(=O)Nc4ccc(C(F)(F)F)cc4)cc3C(=O)N([C@H](C)CO)C[C@@H]2C)cc1 | 2.1* | 0.87 | / | 13 | -110 | /
COc1ccc(OC)c(NC(=O)CSc2nnc(-c3ccco3)n2-c2ccc(C(=O)O)cc2)c1 | 1.1 | 0.97 | 1.1 | 3 | -10 | -6
CCOC(=O)C1CCCCN1Cc1cc(OC)ccc1OC (centres undefined) | 1 | 1.1 | 0.9 | -9 | 0 | 5
Cc1nn(Cc2ccc(Cl)cc2Cl)c(C)c1NC(=O)NC12CC3CC(CC(C3)C1)C2 | 2.1* | 0.88 | 1.3 | 12 | -112 | -34
CCO[C@@H]1OC(C(=O)N2CCN(Cc3ccc4c(c3)OCO4)CC2)=C[C@H](c2ccc(C(F)(F)F)cc2)[C@H]1CCCO | 0.98 | 0.91 | 1.1 | 9 | 2 | -7
Cc1cccc(NC(=S)NCCC(c2ccccc2)c2ccccc2)c1 | 7.6* | 1 | 0.9 | -1 | i | 10
COc1ccc(NC(=O)Nc2ccc3c(c2)C(=O)N([C@H](C)CO)C[C@H](C)[C@@H](CN(C)C(=O)NC2CCCCC2)O3)cc1 | 2.4* | 1.1 | / | -7 | -139 | /
Cn1c(CN2CCCC2)nc2cc(NC(=O)Nc3ccccc3)ccc21 | 1.3 | 0.99 | 2.3* | 1 | -26 | -131
SMILES | mIAP activ | hIAP activ | bIAP act | hIAP block | mIAP inh | bIAP inhibitor
COc1ccccc1OCCNC(=O)CN(c1cccc(C)c1)S(=O)(=O)c1ccccc1 | 1.1 | 1 | / | -1 | -14 | /
CC(=O)NC(=S)Nc1ccc(NC(=S)NC(=O)/C=C/c2ccco2)cc1 | 0.85 | 0.91 | / | 10 | 15 | /
S=C(NCCSCc1c(Cl)cccc1Cl)Nc1ccccc1 | 2.5* | 1.1 | 0.7 | -6 | -148 | 26
C[C@H](CO)N1C[C@H](C)[C@@H](CN(C)C(=O)NC2CCCCC2)Oc2ccc(NC(=O)Nc3ccc(C(F)(F)F)cc3)cc2C1=O | 2.3* | 1.1 | / | -10 | -130 | /
CC(C)(C)CC(C)(C)NC(=S)Nc1ccc(S(=O)(=O)N2CCOCC2)cc1 | 2.2* | 0.92 | 1 | 8 | -115 | -3
CC1(c2ccccc2Cl)NC(=O)N(CC(=O)NCc2ccco2)C1=O (centres undefined) | 0.97 | 1 | 1.1 | -4 | 3 | -6
Cc1ccc(SCc2nc3ccccc3n2CC(=O)Nc2ccccc2)cc1 | 2.4* | 1 | 1 | -3 | -136 | 0
COc1ccccc1NS(=O)(=O)c1ccc(O)c(C(=O)OCc2cccc([N+](=O)[O-])c2)c1 | 0.99 | 0.87 | 0.8 | 13 | 1 | 16
CCCc1cc(C(=O)Nc2nccs2)cs1 | 0.34 | 1 | 0.9 | -4 | 66* | 12
COc1cc(/C=C2\SC(=S)N(Nc3ccccc3)C2=O)cc(OC)c1OC | 0.6 | 0.95 | 0.9 | 5 | 40* | 7
O=C(NCCc1ccc(Cl)cc1)Nc1cccc(Cl)c1 | 2.9* | 1.2 | 0.9 | -21 | -190 | 7
CC(C)CNC(=S)NC1CC2CCCC(C1)N2Cc1ccco1 (centres undefined) | 1.3 | 1.2 | 1 | -16 | -26 | 5
COc1ccc(C(=O)/C(=C/c2cccs2)c2nc3ccccc3o2)cc1 | 0.55 | 0.88 | 1 | 12 | 46* | -2
COC(=O)c1ccc(NC(=S)NC2CCc3ccccc32)cc1 (centres undefined) | 2.9* | 1 | 1 | -4 | -190 | -1
CCOC(=O)c1ccc2c(c1)C1C=CCC1C(C(=O)O)N2 (centres undefined) | 0.45 | 1 | 0.8 | -3 | 55* | 18
CC(C)Cn1c(N)c(C(=O)COC(=O)c2nccnc2N)c(=O)n(C)c1=O | 0.52 | 1.1 | / | -14 | 48* | /
COCCn1cnc2c1c(=O)n(CC#N)c(=O)n2Cc1ccccc1 | 1 | 1.2 | / | -19 | -3 | /
Cc1ccc(CNC(=O)Nc2ccc3c(c2)N(C)C(=O)CS3)cc1 | 2.1* | 0.91 | 0.8 | 9 | -107 | 17
CCc1ccc(C(=O)NNC(=O)c2n[nH]c(=O)c3ccccc23)cc1 | 0.89 | 1.7 | / | -67 | 12 | /
COc1ccc(NC(=O)N(C)C[C@H]2Oc3ccc(NC(=O)NC(C)C)cc3C(=O)N([C@H](C)CO)C[C@@H]2C)cc1 | 1.1 | 1.2 | / | -19 | -13 | /
C=CCS/C(=N\n1cnc2ccccc2c1=O)N1CCCCC1 | 0.97 | 1 | 0.9 | -1 | 3 | 6
O=C(NC1CCN(C(=O)Nc2cccc(Cl)c2)CC1)C1CCCCC1 | 1.1 | 1.2 | / | -17 | -9 | /
